Activity calls are given as the source filed them. No cut-off for these calls is given here.
Columns and labels:
Plasmodium falciparum = assay: Antimalarial activity against Plasmodium falciparum Dd2 […] cells after 72 hrs by [3H]hypoxanthine incorporation assay; format: functional, organism-based
In short: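 Synchronized (sorbitol) blood-stage P. falciparum Dd2 cultures exposed to a range of compound concentrations for 72 h; growth read by [³H]-hypoxanthine incorporation, percent inhibition used to derive IC₅₀. At least three independent repeats, mean ± SEM.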

[1] = target: ATP-dependent translocase ABCB1 (Homo sapiens, UniProt P08183); assay: Inhibition of ABCB1 overexpressed in human CCRF-CEM/VCR1000 cell assessed as inhibition of daunomycin efflux after 30 mins by FACS analysis
[2] = target: T1, Multidrug resistance protein Pgh1 (Plasmodium falciparum) (UniProt Q9NG76); assay: Inhibition of Plasmodium PGH1-mediated fluorochrome accumulation into parasite digestive vacuole at […] concentration
T1 sequence (whole entry): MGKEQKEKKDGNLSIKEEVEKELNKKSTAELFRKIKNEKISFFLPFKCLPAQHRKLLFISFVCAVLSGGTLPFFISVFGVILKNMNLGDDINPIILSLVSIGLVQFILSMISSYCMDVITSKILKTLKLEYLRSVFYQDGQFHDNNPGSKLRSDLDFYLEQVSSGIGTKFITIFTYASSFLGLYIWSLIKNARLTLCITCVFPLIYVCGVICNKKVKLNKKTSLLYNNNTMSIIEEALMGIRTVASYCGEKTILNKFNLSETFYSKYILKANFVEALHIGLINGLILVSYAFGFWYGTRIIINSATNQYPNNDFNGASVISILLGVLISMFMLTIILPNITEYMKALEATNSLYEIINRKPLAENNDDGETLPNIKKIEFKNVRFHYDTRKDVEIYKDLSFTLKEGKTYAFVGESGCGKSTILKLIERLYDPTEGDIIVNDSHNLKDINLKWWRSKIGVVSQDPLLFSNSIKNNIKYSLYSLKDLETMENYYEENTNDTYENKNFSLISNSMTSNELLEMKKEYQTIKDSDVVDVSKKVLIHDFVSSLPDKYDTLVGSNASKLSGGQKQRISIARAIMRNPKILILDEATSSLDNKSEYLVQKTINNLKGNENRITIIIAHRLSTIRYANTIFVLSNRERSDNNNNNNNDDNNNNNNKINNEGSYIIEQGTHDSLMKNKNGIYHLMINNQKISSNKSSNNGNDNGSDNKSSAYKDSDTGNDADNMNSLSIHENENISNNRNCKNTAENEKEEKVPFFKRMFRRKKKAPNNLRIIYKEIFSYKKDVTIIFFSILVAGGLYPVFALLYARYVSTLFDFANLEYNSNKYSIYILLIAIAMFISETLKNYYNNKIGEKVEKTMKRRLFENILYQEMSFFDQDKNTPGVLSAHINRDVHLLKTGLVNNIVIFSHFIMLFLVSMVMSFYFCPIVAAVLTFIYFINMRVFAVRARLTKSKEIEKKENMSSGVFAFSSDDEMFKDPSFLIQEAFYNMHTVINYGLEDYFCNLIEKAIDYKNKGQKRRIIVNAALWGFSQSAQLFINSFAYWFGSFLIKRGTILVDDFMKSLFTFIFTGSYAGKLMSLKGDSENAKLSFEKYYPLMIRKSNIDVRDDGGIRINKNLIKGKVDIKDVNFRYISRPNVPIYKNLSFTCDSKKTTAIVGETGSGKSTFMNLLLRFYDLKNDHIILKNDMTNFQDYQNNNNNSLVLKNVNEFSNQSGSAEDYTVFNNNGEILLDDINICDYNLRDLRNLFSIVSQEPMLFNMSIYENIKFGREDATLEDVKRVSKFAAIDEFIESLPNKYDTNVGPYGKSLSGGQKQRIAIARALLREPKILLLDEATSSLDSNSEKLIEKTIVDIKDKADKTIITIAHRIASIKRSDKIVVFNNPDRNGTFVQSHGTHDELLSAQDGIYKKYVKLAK

[3] = test system: Trypanosoma brucei brucei; assay: Antitrypanosomal activity against Trypanosoma brucei brucei TC221 after 48 hrs by alamar blue assay; format: functional, organism-based; settings: TC221, 48 h
In short: (§1)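 T. b. brucei TC 221 trypomastigotes grown in Baltz medium; 10⁴ parasites/mL exposed to graded compound concentrations (DMSO or 0.1 M NaOH solutions) at 37 °C, 5% CO₂. Alamar Blue absorbance at 550 nm (reference 630 nm) read at 48 h and 72 h. Parasite-only and compound-only controls; ED₅₀ by linear interpolation of three measurements.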

[4] = Selectivity index, ratio of CC50 for human HeLa cells to IC50 for Plasmodium falciparum Dd2 […] cells; format: functional
In short: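 Selectivity index computed as HeLa CC₅₀ (72 h methylene blue assay) divided by P. falciparum Dd2 IC₅₀ (72 h [³H]-hypoxanthine assay).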

[5] = test system: Trypanosoma brucei brucei; assay: Antitrypanosomal activity against Trypanosoma brucei brucei TC221 after 72 hrs by alamar blue assay; format: functional, organism-based; settings: TC221, 72 h; in short: as §1
[6] = Cytotoxicity against human HeLa cells after 72 hrs by methylene blue staining; format: cell-based
In short: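 HeLa cells in RPMI 1640 with 10% heat-inactivated FBS and gentamicin; ~10,000 cells/well preincubated 48 h, then exposed to compound (DMSO stock 10 mg/mL diluted 1:200) for 72 h at 37 °C, 5% CO₂. Glutaraldehyde fixation, 0.05% methylene blue staining, elution with 0.33 M HCl, OD 660 nm.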

## CC1CCN(C(=O)Nc2ccc(NC(=O)C(c3ccccc3)N3CCN(C)CC3)c(C(=O)c3ccccc3)c2)CC1 (centres undefined)
Plasmodium falciparum
  IC50: > 16 µM
[1]
  EC50: 4.97 µM
[2]
  inhibition: inactive

## CC(=O)Nc1ccc(NC(=O)CN2CCN(C)CC2)c(C(=O)c2ccccc2)c1
Plasmodium falciparum
  IC50: 9.45 µM
[3]
  IC50: 23.1 µM
[4]
  Ratio CC50/IC50: 6
[5]
  IC50: 22.9 µM
[2]
  inhibition: inactive
[6]
  CC50 at 72 h: 53 µM

## CN1CCN(C(C(=O)Nc2ccc(NC(=O)Cc3ccccc3)cc2C(=O)c2ccccc2)c2ccccc2)CC1 (racemic)
Plasmodium falciparum
  IC50: 2 µM
[1]
  EC50: 0.36 µM
[3]
  IC50: 3.64 µM
[4]
  Ratio CC50/IC50: 8
[5]
  IC50: 3.25 µM
[2]
  inhibition: inactive
[6]
  CC50 at 72 h: 16 µM

## CN1CCN(C(C(=O)Nc2ccc(NC(=O)c3ccc4ccccc4c3)cc2C(=O)c2ccccc2)c2ccccc2)CC1 (racemic)
Plasmodium falciparum
  IC50: 0.24 µM
[1]
  EC50: 0.04 µM
[3]
  IC50: 1.98 µM
[4]
  Ratio CC50/IC50: 17
[5]
  IC50: 2.64 µM
[2]
  inhibition: inactive
[6]
  CC50 at 72 h: 4 µM

## CN1CCN(C(C(=O)Nc2ccc(NS(=O)(=O)c3ccccc3)cc2C(=O)c2ccccc2)c2ccccc2)CC1 (racemic)
Plasmodium falciparum
  IC50: 0.91 µM
[1]
  EC50: 0.89 µM
[3]
  IC50: 5.38 µM
[4]
  Ratio CC50/IC50: 29
[5]
  IC50: 2.92 µM
[2]
  inhibition: inactive
[6]
  CC50 at 72 h: 26 µM

## CC(=O)Nc1ccc(NC(=O)C(c2ccccc2)N2CCN(C)CC2)c(C(=O)c2ccccc2)c1 (racemic)
Plasmodium falciparum
  IC50: 9.72 µM
[1]
  EC50: 6.29 µM
[3]
  IC50: 9.05 µM
[4]
  Ratio CC50/IC50: 11
[5]
  IC50: 6.59 µM
[2]
  inhibition: inactive
[6]
  CC50 at 72 h: 105 µM

## CCC(=O)Nc1ccc(NC(=O)CN2CCN(C)CC2)c(C(=O)c2ccccc2)c1
Plasmodium falciparum
  IC50: > 16 µM
[3]
  IC50: 53.4 µM
[4]
  Ratio CC50/IC50: >8
[5]
  IC50: 71.5 µM
[2]
  inhibition: inactive
[6]
  CC50 at 72 h: > 122 µM

## CN1CCN(CC(=O)Nc2ccc(NC(=O)c3ccccc3)cc2C(=O)c2ccccc2)CC1
Plasmodium falciparum
  IC50: > 16 µM
[3]
  IC50: 49.4 µM
[4]
  Ratio CC50/IC50: >7
[5]
  IC50: 83.2 µM
[2]
  inhibition: inactive
[6]
  CC50 at 72 h: > 109 µM

## CN1CCN(CC(=O)Nc2ccc(NC(=O)CCc3ccccc3)cc2C(=O)c2ccccc2)CC1
Plasmodium falciparum
  IC50: 6.72 µM
[1]
  EC50: 2.23 µM
[3]
  IC50: 13.9 µM
[4]
  Ratio CC50/IC50: 12
[5]
  IC50: 21.9 µM
[2]
  inhibition: inactive
[6]
  CC50 at 72 h: 80 µM

## CN1CCN(C(C(=O)Nc2ccc(NC(=O)c3ccccc3)cc2C(=O)c2ccccc2)c2ccccc2)CC1 (racemic)
Plasmodium falciparum
  IC50: 1.61 µM
[1]
  EC50: 0.24 µM
[3]
  IC50: 3.28 µM
[4]
  Ratio CC50/IC50: 10
[5]
  IC50: 3.28 µM
[2]
  inhibition: inactive
[6]
  CC50 at 72 h: 16 µM

## CCC(=O)Nc1ccc(NC(=O)C(c2ccccc2)N2CCN(C)CC2)c(C(=O)c2ccccc2)c1 (racemic)
Plasmodium falciparum
  IC50: 7.19 µM
[1]
  EC50: 3.3 µM
[3]
  IC50: 16.7 µM
[4]
  Ratio CC50/IC50: 12
[5]
  IC50: 24.6 µM
[2]
  inhibition: inactive
[6]
  CC50 at 72 h: 84 µM

## CN1CCN(C(C(=O)Nc2ccc(NC(=O)c3cccnc3)cc2C(=O)c2ccccc2)c2ccccc2)CC1 (centres undefined)
Plasmodium falciparum
  IC50: 2.26 µM
[1]
  EC50: 5.12 µM
[3]
  IC50: 5.06 µM
[4]
  Ratio CC50/IC50: 16
[5]
  IC50: 7.02 µM
[2]
  inhibition: inactive
[6]
  CC50 at 72 h: 37 µM

## CN1CCN(C(C(=O)Nc2ccc(NC(=O)C(C)(C)C)cc2C(=O)c2ccccc2)c2ccccc2)CC1 (racemic)
Plasmodium falciparum
  IC50: 3.04 µM
[1]
  EC50: 0.39 µM
[3]
  IC50: 11.4 µM
[4]
  Ratio CC50/IC50: 15
[5]
  IC50: 4.67 µM
[2]
  inhibition: inactive
[6]
  CC50 at 72 h: 45 µM

## CN1CCN(C(C(=O)Nc2ccc(NS(C)(=O)=O)cc2C(=O)c2ccccc2)c2ccccc2)CC1 (racemic)
Plasmodium falciparum
  IC50: 10.6 µM
[1]
  EC50: 15.5 µM
[3]
  IC50: 5.58 µM
[4]
  Ratio CC50/IC50: 9
[5]
  IC50: 5.84 µM
[2]
  inhibition: inactive
[6]
  CC50 at 72 h: 99 µM

## CN1CCN(C(C(=O)Nc2ccc(NC(=O)c3cccc4ccccc34)cc2C(=O)c2ccccc2)c2ccccc2)CC1 (racemic)
Plasmodium falciparum
  IC50: 0.93 µM
[1]
  EC50: 0.23 µM
[3]
  IC50: 1.93 µM
[4]
  Ratio CC50/IC50: 4
[5]
  IC50: 2.68 µM
[2]
  inhibition: inactive
[6]
  CC50 at 72 h: 4 µM

## CC(C)N(C(=O)Nc1ccc(NC(=O)C(c2ccccc2)N2CCN(C)CC2)c(C(=O)c2ccccc2)c1)C(C)C (centres undefined)
Plasmodium falciparum
  IC50: 0.11 µM
[1]
  EC50: 0.46 µM
[4]
  Ratio CC50/IC50: 36
[2]
  inhibition: inactive
[6]
  CC50 at 72 h: 4 µM

## CN1CCN(CC(=O)Nc2ccc(NC(=O)c3ccc4ccccc4c3)cc2C(=O)c2ccccc2)CC1
Plasmodium falciparum
  IC50: 2.01 µM
[1]
  EC50: 0.48 µM
[3]
  IC50: 0.81 µM
[4]
  Ratio CC50/IC50: 5
[5]
  IC50: 2.01 µM
[2]
  inhibition: inactive
[6]
  CC50 at 72 h: 9 µM

## CN1CCN(C(C(=O)Nc2ccc(N(S(=O)(=O)c3ccccc3)S(=O)(=O)c3ccccc3)cc2C(=O)c2ccccc2)c2ccccc2)CC1 (racemic)
Plasmodium falciparum
  IC50: 1.24 µM
[1]
  EC50: 0.04 µM
[3]
  IC50: 3.01 µM
[4]
  Ratio CC50/IC50: 10
[5]
  IC50: 3.12 µM
[2]
  inhibition: inactive
[6]
  CC50 at 72 h: 12 µM

## CN1CCN(C(C(=O)Nc2ccc(NC(=O)CCc3ccccc3)cc2C(=O)c2ccccc2)c2ccccc2)CC1 (racemic)
Plasmodium falciparum
  IC50: 1.8 µM
[1]
  EC50: 0.06 µM
[3]
  IC50: 3.27 µM
[4]
  Ratio CC50/IC50: 4
[5]
  IC50: 3.02 µM
[2]
  inhibition: inactive
[6]
  CC50 at 72 h: 8 µM

From ChEMBL document CHEMBL1152663, “Antimalarial and antitrypanosomal activity of a series of amide and sulfonamide derivatives of a 2,5-diaminobenzophenone” (Bioorg Med Chem, 2009)
